Data on 18 compounds can be found in ChEMBL document CHEMBL4699450, “Nonclassical Phenyl Bioisosteres as Effective Replacements in a Series of Novel Open-Source Antimalarials” (J Med Chem, 2020).

Series [1] concerns Plasmodium falciparum. In words: Antiplasmodial activity against Plasmodium falciparum 3D7 by SYBR green-I fluorescence dye based fluorescence assay. The format is functional, organism-based. The method, boiled down: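 P. falciparum 3D7 grown in human red cells (1.25% or 5% suspension) in RPMI 1640 with 0.5% Albumax II, 12 mM bicarbonate, 0.2 mM hypoxanthine, pH 7.3, gentamicin, 37 °C, 1% O2/3% CO2. Ten-point dose-response, 1-in-3 dilutions; SYBR Green I DNA fluorescence (ex 485/em 528 nm); mefloquine control; percent inhibition vs high/no-inhibition controls; four-parameter fit; IC50 from ≥3 independent experiments.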

A short description of series [2]: Kinetic solubility in pH 6.5 phosphate buffer after 30 mins by nephelometry. The format is physicochemical. The settings on record: read-out: Kinetic_solubility. In short, it runs like this: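 DMSO stock spiked into pH 6.5 phosphate buffer at 7 concentrations, final DMSO 1%; after 30 min precipitation read by nephelometry to give a solubility range.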
Series [3] is described as follows: Half life in mouse liver microsomes at 1 uM in presence of NADPH-regenerating system. The format is ADME, Microsome.
A short description of series [4]: Distribution coefficient, logD of compound at pH 7.4 by HPLC analysis. The format is physicochemical. The settings on record: octanol/water. The method, boiled down:
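LogD at pH 7.4 estimated by gradient HPLC, correlating retention (mean of 2 injections) against standards of known partition coefficient.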

The nature of series [5]: Half life in human liver microsomes at 1 uM in presence of NADPH-regenerating system. The format is ADME, Microsome. In general terms: Microsomes from liver hold many membrane-bound enzymes, among them those of drug oxidation.
In series [6] the target is Voltage-gated inwardly rectifying potassium channel KCNH2 (Homo sapiens, UniProt Q12809). In words: Inhibition of human ERG.

≈ marks a conversion by molar mass, not a printed value. Calls of active or inactive are those of the source.

Sequence of Voltage-gated inwardly rectifying potassium channel KCNH2 (Q12809 whole entry): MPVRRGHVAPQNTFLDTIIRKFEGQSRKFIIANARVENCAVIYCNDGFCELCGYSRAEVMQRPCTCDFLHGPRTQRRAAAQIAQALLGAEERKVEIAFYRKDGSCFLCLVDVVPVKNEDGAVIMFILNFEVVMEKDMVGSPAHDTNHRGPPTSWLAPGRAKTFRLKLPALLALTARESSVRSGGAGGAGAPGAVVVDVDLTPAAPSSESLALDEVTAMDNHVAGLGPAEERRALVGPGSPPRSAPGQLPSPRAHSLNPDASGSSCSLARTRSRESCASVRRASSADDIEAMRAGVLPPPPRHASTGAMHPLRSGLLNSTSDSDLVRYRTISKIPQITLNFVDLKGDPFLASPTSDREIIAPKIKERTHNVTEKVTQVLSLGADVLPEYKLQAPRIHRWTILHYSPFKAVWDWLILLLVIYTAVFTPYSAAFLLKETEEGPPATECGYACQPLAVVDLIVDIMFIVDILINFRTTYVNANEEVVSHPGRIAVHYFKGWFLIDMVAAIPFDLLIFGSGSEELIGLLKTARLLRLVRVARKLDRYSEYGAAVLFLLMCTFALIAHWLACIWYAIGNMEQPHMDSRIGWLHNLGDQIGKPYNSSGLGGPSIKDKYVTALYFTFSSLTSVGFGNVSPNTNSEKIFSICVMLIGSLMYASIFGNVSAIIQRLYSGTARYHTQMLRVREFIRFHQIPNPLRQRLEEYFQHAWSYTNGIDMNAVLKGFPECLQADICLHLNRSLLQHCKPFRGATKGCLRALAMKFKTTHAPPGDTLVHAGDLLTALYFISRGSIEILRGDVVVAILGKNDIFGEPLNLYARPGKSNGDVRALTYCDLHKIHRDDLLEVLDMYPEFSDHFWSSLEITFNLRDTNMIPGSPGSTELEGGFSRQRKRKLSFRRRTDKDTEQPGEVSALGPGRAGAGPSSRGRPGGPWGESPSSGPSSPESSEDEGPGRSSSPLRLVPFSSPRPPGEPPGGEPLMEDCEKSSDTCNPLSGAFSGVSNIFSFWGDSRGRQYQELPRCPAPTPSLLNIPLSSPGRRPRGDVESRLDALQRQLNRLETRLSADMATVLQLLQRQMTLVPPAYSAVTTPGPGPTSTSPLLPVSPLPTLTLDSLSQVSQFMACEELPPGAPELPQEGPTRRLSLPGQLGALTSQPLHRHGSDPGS

For `FC(F)Oc1ccc(-c2nnc3cncc(OCCN4CCCC4)n23)cc1`, the outcome in series [1] was inactive.

`c1ccc(CCOc2cncc3nnc(C4CCOC4)n23)cc1` (stereo unspecified): the outcome in series [1] was inactive.

Regarding `FC(F)Oc1ccc(-c2nnc3cncc(OCCc4ccccc4)n23)cc1`, the solubility kinetic at 0.5 h in series [2] was 6.3 µg/mL (≈ 16.5 µM). The figures for the half-life at 1 µM in series [3] and in series [5] were 7 min and 26 min, respectively. The logD (usually the decadic logarithm of the distribution of all forms, ionised or not, between an organic phase and buffer at a given pH) in series [4] was found to be 3.7. Besides, the IC50 (in general, the concentration at which inhibition is half-maximal) in series [6] was 7.41 µM.

Regarding `c1ccc(CCOc2cncc3nnc(C4CCNCC4)n23)cc1`, the result in series [1] was inactive.

For `CC(C)(C)OC(=O)N1CCC(c2nnc3cncc(OCCc4ccccc4)n23)C1` (stereo unspecified), the result in series [1] was inactive.

As for `FC(F)Oc1ccc(-c2nnc3cncc(OCC45CC(C(F)F)(C4)C5)n23)cc1`, the outcome in series [1] was Active. The solubility kinetic at 0.5 h in series [2] came to 6.3 µg/mL (≈ 15.4 µM). The half-life (in general, the time needed for the level to fall by half in the phase considered) at 1 µM in series [3] is 66 min; in series [5], 190 min. The compound further yielded a logD in series [4] of 3.6.

Turning to `FC(F)Oc1ccc(-c2nnc3cncc(OCCN4CCCCC4)n23)cc1`, the outcome in series [1] was inactive.

`FC(F)Oc1ccc(-c2nnc3cncc(Oc4ccccc4)n23)cc1`: the outcome in series [1] was inactive.

For `FC(F)Oc1ccc(-c2nnc3cncc(OCCC45C6C7C8C6C4C8C75)n23)cc1` (stereo unspecified), the result in series [1] was Active. Moreover, in series [2], the solubility kinetic at 0.5 h is less than 1.6 µg/mL. Moreover, the results for the half-life at 1 µM in series [3] and in series [5] were 3 min and 9 min, respectively. Also, in series [4], the logD was 4.3. Moreover, the IC50 in series [6] was 4.26 µM.

Take `CC(C)(C)OC(=O)N1CCN(CCOc2cncc3nnc(-c4ccc(OC(F)F)cc4)n23)CC1`: the outcome in series [1] was inactive.

As for `c1ccc(CCOc2cncc3nnc(C4CCNC4)n23)cc1` (stereo unspecified), the outcome in series [1] was inactive.

Turning to `FC(F)Oc1ccc(-c2nnc3cncc(OCCN4CCNCC4)n23)cc1`, in series [1], the outcome was inactive.

Take `FC(F)Oc1ccc(-c2nnc3cncc(OCCN4CC5(COC5)C4)n23)cc1`: the result in series [1] was inactive.

For `FC(F)Oc1ccc(-c2nnc3cncc(OC[C@H]4C[C@@H]5C[C@@H]4[C@H]4O[C@@H]54)n23)cc1`, in series [1], the result was inactive.

For `c1ccc(CCOc2cncc3nnc(C4CCOCC4)n23)cc1`, in series [1], the outcome was inactive.

For the compound `FC(F)Oc1ccc(-c2nnc3cncc(OCCC4COC4)n23)cc1`, in series [1], the result was inactive.

As for `FC(F)Oc1ccc(-c2nnc3cncc(OC[C@H]4C[C@@H]5C[C@@H]4[C@@H]4O[C@H]54)n23)cc1`, the outcome in series [1] was inactive.

Turning to `CC(C)(C)OC(=O)N1CCC(c2nnc3cncc(OCCc4ccccc4)n23)CC1`, the outcome in series [1] was inactive.
